# The list is not random: actives were taken first. Their share in the collection is about 3.7%.
# KCNK3 block – human KCNK3 channel inhibitors, primary screen, CHO cells, FluxOR thallium flux, B-score; Potassium channel subfamily K member 3 (Homo sapiens), O14649; FluxOR fluorescence; hits give low values; B-score at 10 µM; 340,000 tested, 0.84% active; AID 602410, 2012;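 active means B-score under library mean minus 4 SD, starting fluorescence ratio at most library mean plus 5 SD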;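 further: more negative B-score means stronger inhibition of thallium flux through KCNK3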
# Target sequence (O14649 whole entry, looked up): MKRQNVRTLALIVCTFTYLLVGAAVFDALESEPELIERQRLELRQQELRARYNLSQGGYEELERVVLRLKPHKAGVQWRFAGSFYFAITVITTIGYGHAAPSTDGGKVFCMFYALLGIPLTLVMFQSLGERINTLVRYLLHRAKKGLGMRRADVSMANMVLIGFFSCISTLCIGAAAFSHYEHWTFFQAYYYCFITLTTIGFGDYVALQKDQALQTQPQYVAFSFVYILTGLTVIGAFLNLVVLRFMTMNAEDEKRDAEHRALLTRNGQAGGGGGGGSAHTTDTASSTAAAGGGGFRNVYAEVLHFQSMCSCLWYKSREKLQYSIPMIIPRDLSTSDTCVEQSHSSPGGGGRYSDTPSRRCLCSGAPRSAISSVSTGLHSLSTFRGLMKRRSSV
# hERG rescue – hERG rescue from dofetilide block, primary screen, cell-based, CHO-hERG, FluxOR thallium flux, dofetilide IC70; activation (rescue from dofetilide block), less the hit threshold, % at 10 µM; dofetilide IC70 present; AID 1511, 2009; Voltage-gated inwardly rectifying potassium channel KCNH2 (Homo sapiens), Q12809; 310,000 tested, 0.51% active;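 active means activation above the mean of controls blocked by dofetilide plus 5 SD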;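 further: thallium influx through hERG after potassium depolarization seen as dye fluorescence rise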
# KCNQ1 inh – inhibitors of human KCNQ1 channel, primary screen, cell-based, thallium flux, high-throughput; Potassium voltage-gated channel subfamily KQT member 1 (Homo sapiens), P51787; CHO-K1 KCNQ1, FluxOR thallium flux fluorescence; hits give high values; B-score at 10 µM; 310,000 tested, 1.3% active; AID 2642, 2010;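 active means compounds whose thallium flux B-score, printed positive for inhibition, exceeds three library SD while starting fluorescence stays within three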;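 further: channel opened by potassium depolarization with thallium stimulus after 20 min compound exposure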
# Kir21 inh – inhibitors of mouse Kir2.1 inward-rectifier potassium channel; Inward rectifier potassium channel 2 (Mus musculus), P35561; HEK293-Kir2.1, FluxOR thallium flux fluorescence; hits give low values; B-score at 10 µM; 310,000 tested, 0.85% active; AID 1672, 2009;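 active means fluorescence ratio B-score at or below minus 3 SD of library scores, with starting-brightness B-score within 2 SD, cut at about -4.2 in these data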;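 further: channel flux triggered by added potassium and thallium sulfate stimulus; B-score of peak minus minimum fluorescence over baseline after thallium stimulus; more negative B-score means stronger Kir2.1 block with less thallium influx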
# KCNQ1 pot – potentiators or activators of KCNQ1 channel, primary screen, cell-based, thallium flux, high-throughput | Potassium voltage-gated channel subfamily KQT member 1 (Homo sapiens), P51787 | CHO-K1 KCNQ1, thallium flux FluxOR fluorescence; hits give high values | B-score at 10 µM | 310,000 tested, 0.35% active | AID 2648, 2010;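 active means fluorescence ratio B-score, a plate-corrected score, at least three library SD, with initial intensity B-score within 5 SD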
#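 Medium – assay buffer, equal DMSO in all wells · Material – CHO-K1 cell line with stable KCNQ1 potassium channel expression · Signal – kinetic FluxOR thallium fluorescence, 10-s 1-Hz baseline, 110-s post-stimulus read · Compound – single concentration per compound, DMSO matched to controls · Schedule – 37 °C overnight plating, 90-min dark dye load, 20-min compound pretreatment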
# KCNK9 block – KCNK9 potassium channel inhibitors, primary screen, HEK293 cells, thallium flux; Potassium channel subfamily K member 9 (Homo sapiens), Q9NPC2; FluxOR thallium flux fluorescence; hits give low values; B-score at 10 µM; 310,000 tested, 1.2% active;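 active means ratio B-score over 3 SD below the library mean, with starting fluorescence within 5 SD of its mean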;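 further: negative B-score means less thallium flux so channel inhibition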
# KCNK9 inh conf – KCNK9 potassium channel inhibitors, confirmation, HEK293 cells, thallium flux, duplicate; shares compounds with KCNK9 block; FluxOR thallium flux fluorescence; inhibition, % at 10 µM; 4,900 tested, 43% active; AID 492992, 2010;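 active means thallium signal inhibited by more than 5 SD of the compound-free buffer control wells, on both duplicate plates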;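 further: 0% = assay buffer control wells without compound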
# Kir2-1 spec – mouse Kir2.1 channel inhibition, confirmation, selectivity assay for KCNK9 modulator project, cell-based, HEK293, thallium flux | shares compounds with KCNK9 block | 4,900 tested, 4% active | Kir2.1 cells, FluxOR thallium flux fluorescence | inhibition, % at 10 µM;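 active means thallium signal drop more than 5 SD beyond the mean of the no-compound control wells, seen in both duplicate plates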;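 further: signal is fluorescence rise after thallium addition divided by baseline fluorescence; plate controls were assay buffer only for no effect and full block by chlorpromazine control for full effect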
# HEK293 Tl ctr – thallium flux in non-induced HEK293 cells, confirmation, counter-screen for KCNK9 inhibitor project, cell-based, second counter screen, non-induced KCNK9-HEK293 | shares compounds with KCNK9 block | FluxOR thallium flux | inhibition, % at 10 µM | 4,900 tested, 40% active;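 active means thallium signal drop beyond 5 SD of the untreated control mean, on both duplicate plates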;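 further: plate controls were buffer only IC0 wells for no effect and SID17386958 at its maximal inhibitory level for full effect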
# KCNK3 inh conf – retest of human KCNK3 channel inhibitors, confirmation, CHO cells, FluxOR thallium flux, triplicate | shares compounds with KCNK3 block | FluxOR fluorescence; 0% buffer, 100% carvedilol maximal block | ratio percent of control, % at 10 µM | 2,400 tested, 99% active | AID 651638, 2012;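 active means ratio percent of control, averaged over triplicates, above buffer control mean plus 5 SD, cut at about 64% in these data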;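 further: ratio is the fluorescence rise from min to max over baseline after thallium stimulus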
# KCNK3 noninduced – thallium flux inhibition in non-induced cells, primary screen, counter-screen for KCNK3 inhibitor project, cell-based, non-induced KCNK3 line, FluxOR thallium, triplicate | non-induced KCNK3 parental cells; hits give low values | 2,400 tested, 40% active | shares compounds with KCNK3 block | thallium flux ratio (lower = more inhibition) at 10 µM;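 active means thallium flux ratio, averaged over three wells, more than 5 SD below the buffer control mean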;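 further: host cells are CHO cells without KCNK3 induction; ratio is peak minus trough fluorescence over baseline then normalized to buffer controls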
# Numbers without * were called inactive; i = inactive; nt = no result given.
SMILES,KCNK3 block,hERG rescue,KCNQ1 inh,Kir21 inh,KCNQ1 pot,KCNK9 block,KCNK9 inh conf,Kir2-1 spec,HEK293 Tl ctr,KCNK3 inh conf,KCNK3 noninduced
CN(C)c1ccc(C(CNC(=O)c2ccccc2)c2c[nH]c3ccccc23)cc1 (stereo not drawn),-9.2*,-14,i,0.03,i,-13*,54%*,i,27%*,101*,0.14*
COc1ccc(C(=O)c2coc3c2C(=O)C(=O)c2ccccc2-3)cc1,-8.9*,-14,i,-0.39,i,-21*,78%*,i,46%*,108*,0.15*
O=C(Nc1ccc2c(c1)OCCO2)c1cc2sccc2n1Cc1ccc(F)cc1,-11*,-10,i,-0.12,i,-12*,46%*,i,30%*,120*,0.12*
CC(C)=CCc1cc([C@@H]2CC(=O)c3ccc(O)c(CC=C(C)C)c3O2)ccc1O,-16*,-9,i,0.63,i,-11*,61%*,i,30%*,141*,0.12*
CCCCN(C)Cc1cc(=O)oc2cc3c(cc12)CCCC3,i,-3,i,0.36,i,i,i,i,i,nt,nt
COc1ccc(C(=O)NCc2nnc(SCC(=O)Nc3ccccc3OC)n2C)cc1,i,-5,i,0.5,i,i,i,i,i,nt,nt
O=[N+]([O-])C(=C1Nc2ccccc2N1)/C(Cl)=C(/Cl)Br,i,-19,i,-1.1,i,i,nt,nt,nt,nt,nt
CC(C)(NS(=O)(=O)OCC(Cl)(Cl)Cl)c1ccccc1,i,0,i,-4.1,i,i,nt,nt,nt,nt,nt
Cc1cccc(NC(=O)c2ccc(C(=O)c3ccccc3)cc2)n1,i,-17,i,0.64,i,i,nt,nt,nt,nt,nt
CCOC(=O)C1=C(C)OC(N)=C(C#N)C1c1cc(OC)c2c(c1)OCO2 (stereo not drawn),-9.7*,-10,i,-1.4,i,i,nt,nt,nt,94*,i
CCOC(=O)C1CCN(C(=O)COc2cc(C)c(Br)cc2C)CC1,-11*,-8,i,0.92,i,i,i,i,i,78*,i
CCC(OCC(O)CN1CCN(CCN2C(=O)c3cccc4cccc(c34)C2=O)CC1)c1ccccc1 (stereo not drawn),i,-18,i,-0.91,i,i,i,i,i,nt,nt
CCC(=O)Nc1cccc(C(=O)/C=C/c2cc(Br)ccc2OC)c1,-9.3*,-10,i,-0.51,i,-10*,38%*,i,30%*,138*,i
CCOC(=O)C1CCN(C(c2cccnc2)c2c(NC(=O)c3ccco3)sc(C)c2C)CC1 (stereo not drawn),-11*,-17,i,-0.09,i,-19*,66%*,i,40%*,136*,0.11*
Cc1ccc(C2CC(c3cccs3)=NN2C(=O)CCl)cc1 (stereo not drawn),i,-2,i,-4,i,i,nt,nt,nt,nt,nt
COC(=O)c1nn(-c2ccccc2)c(-c2ccccc2)c1C(=O)c1ccccc1,-8.9*,-11,i,0.41,i,-9.4*,48%*,i,i,106*,i
COC(=O)c1ccccc1SC(CC(=O)c1ccccc1)c1ccc(F)cc1 (stereo not drawn),i,-13,i,0.71,i,-13*,49%*,i,56%*,114*,i
CCOC(=O)/C(=C\Nc1ccc(OC(F)(F)F)cc1)Sc1ncc(C(F)(F)F)cc1Cl,i,-9,i,-1.4,i,i,i,i,i,nt,nt
Clc1ccc(CSc2nnc(-c3sccc3-n3cccc3)o2)cc1,-9.2*,-18,6*,-2.5,i,-14*,50%*,i,i,101*,i
COc1ccc2[nH]c(C)c(CCN(Cc3cccs3)C(=S)Nc3ccccc3)c2c1,-13*,-16,i,-0.5,i,-11*,38%*,i,34%*,130*,0.13*
O=C(Nc1c(Cl)cc2c(c1Cl)Cc1cc([N+](=O)[O-])ccc1-2)C(Cl)Cl,i,nt,nt,nt,nt,nt,nt,nt,nt,nt,nt
C=CCN(CC=C)CCOc1cc(C)ccc1[N+](=O)[O-],i,-8,i,0.51,i,i,i,i,i,nt,nt
CCC(C)(C)n1nnnc1CN(Cc1ccc(Cl)cc1)Cc1ccco1,i,-16,i,-5.1*,i,-11*,54%*,i,40%*,126*,0.16*
COc1ccc(-n2ccnc2SCC(=O)NO)cc1,i,-15,i,0.19,i,i,nt,nt,nt,nt,nt
CC1(C)CC(=O)C2=C(C1)N=C1c3ccccc3C(=O)C1C2c1ccc(Cl)cc1 (stereo not drawn),-15*,-11,i,-0.01,i,-12*,55%*,i,40%*,122*,0.14*
CCc1ccc(CN(C)CC(=O)Nc2ccc3c(c2)CCC3)cc1,i,-18,i,-1.5,i,i,i,i,i,nt,nt
O=C(CSc1nnc(CNC(=O)c2ccco2)o1)Nc1cccc(Cl)c1,i,-4,i,-0.06,i,i,nt,nt,nt,nt,nt
COc1nnc(-c2ccc(N3CCCCC3)c(NC(=O)C3CCCCC3)c2)c2ccccc12,-11*,-15,12*,-0.4,i,-15*,52%*,i,i,125*,0.14*
CCCCCCCCCCOC(=O)Cn1c(COc2cccc(C)c2)[n+](C)c2ccccc21,-10*,-13,i,-13*,i,-14*,64%*,64%*,i,100*,i

# Assay outcomes deposited in PubChem by Johns Hopkins Ion Channel Center.
